# Bioassay records deposited in PubChem by NMMLSC.
# MEKK3 PB1 HTS: modulators (inhibitors or enhancers) of MEK5 binding to human MEKK3 PB1 domain | bead-based flow cytometry, Alexa488-MEK5 binding to MEKK3; actives lie on both sides; 0 = blocked by unlabeled MEK5, 100 = vehicle | binding response (% of control), % at 10 µM | actives 1.4% (n = 290,000);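 active = binding response more than 3 SD above or below the average of its plate-row segment, actives on both sides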;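 note: Alexa488 bead fluorescence after subtracting the streptavidin-only scavenger bead signal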
# MEKK2wt PB1 HTS: raises or lowers MEK5 binding to wildtype human MEKK2 PB1 domain; Q9Y2U5; bead flow cytometry, Alexa488-MEK5 binding to MEKK2 WT; actives lie on both sides; binding response (% of control), % at 10 µM; actives 1.1% (n = 290,000); in the data active = binding response below about 67% or above about 130%
# ABCB1 inh: human ABCB1 inhibition, ABCG2 as counter-screen | inhibition, % at 6.6 µM | CCRF-Adr cells, JC-1 efflux, flow cytometry | AID 1326 | actives 0.067% (n = 190,000); in the data active = inhibition above about 40%;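 note: 0% = vehicle and 100% = reference inhibitor; higher value means more JC-1 retained so stronger ABCB1 efflux block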
# Target sequence (P08183 whole entry, looked up): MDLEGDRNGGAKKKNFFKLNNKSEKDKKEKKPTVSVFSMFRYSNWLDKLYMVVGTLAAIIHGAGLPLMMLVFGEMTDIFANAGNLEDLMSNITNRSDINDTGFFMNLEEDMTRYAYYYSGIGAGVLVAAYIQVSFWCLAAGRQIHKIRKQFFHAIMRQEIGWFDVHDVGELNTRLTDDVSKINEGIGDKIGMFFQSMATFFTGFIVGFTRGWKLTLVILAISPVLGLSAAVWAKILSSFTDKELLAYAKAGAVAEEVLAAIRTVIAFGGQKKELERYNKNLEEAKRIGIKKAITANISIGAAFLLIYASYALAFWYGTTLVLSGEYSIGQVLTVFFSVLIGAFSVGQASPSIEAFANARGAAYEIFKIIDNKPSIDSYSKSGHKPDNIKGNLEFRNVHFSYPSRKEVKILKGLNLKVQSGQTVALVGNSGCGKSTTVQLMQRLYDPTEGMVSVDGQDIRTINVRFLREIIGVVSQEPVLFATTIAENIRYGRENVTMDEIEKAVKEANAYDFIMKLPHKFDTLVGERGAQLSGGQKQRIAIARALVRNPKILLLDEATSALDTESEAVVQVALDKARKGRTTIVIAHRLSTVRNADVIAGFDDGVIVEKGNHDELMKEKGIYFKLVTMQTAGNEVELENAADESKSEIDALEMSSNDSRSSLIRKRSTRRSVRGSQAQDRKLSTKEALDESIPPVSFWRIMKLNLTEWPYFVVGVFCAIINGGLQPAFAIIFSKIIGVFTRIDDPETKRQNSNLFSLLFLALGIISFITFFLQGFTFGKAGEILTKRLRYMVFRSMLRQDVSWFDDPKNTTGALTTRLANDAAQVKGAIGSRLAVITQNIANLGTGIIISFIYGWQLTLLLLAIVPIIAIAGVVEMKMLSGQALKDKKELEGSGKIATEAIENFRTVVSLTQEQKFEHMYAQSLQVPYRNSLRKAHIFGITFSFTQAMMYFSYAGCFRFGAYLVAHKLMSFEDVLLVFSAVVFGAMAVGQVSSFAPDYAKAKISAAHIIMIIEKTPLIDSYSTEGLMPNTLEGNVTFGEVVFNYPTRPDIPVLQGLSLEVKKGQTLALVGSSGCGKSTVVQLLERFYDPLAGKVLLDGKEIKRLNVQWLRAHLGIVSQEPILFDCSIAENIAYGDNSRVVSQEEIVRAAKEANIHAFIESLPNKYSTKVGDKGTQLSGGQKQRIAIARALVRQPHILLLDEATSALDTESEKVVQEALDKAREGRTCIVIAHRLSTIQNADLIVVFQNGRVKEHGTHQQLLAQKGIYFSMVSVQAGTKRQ
# ABCG2 block: human ABCG2 inhibition, ABCB1 as counter-screen. Q9UNQ0. IgMXP3 cells, JC-1 efflux, flow cytometry. inhibition, % at 6.6 µM. actives 0.1% (n = 190,000). AID 1325;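 active = inhibition above 80%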;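 note: 0% = DMSO and 100% = nicardipine control wells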
#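 Test system: ABCG2 IgMXP3 and barcoded ABCB1 CCRF-Adr cell mix; Schedule: cells with compound and JC-1, 10 min at 25 °C, rotating, no wash; Technique: flow cytometry of retained JC-1 fluorescence; Measure: % inhibition of efflux relative to nicardipine and DMSO; Controls: nicardipine high and DMSO low controls.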
# MEKK2 mut-MEK5: signal of MEK5 binding to mutant human MEKK2 PB1 domain. bead flow cytometry, Alexa488-MEK5 binding to MEKK2 mutant. percent response, % at 10 µM. actives 0.35% (n = 290,000); in the data active = percent response above about 24%, passing the limit was not always enough
# MEKK2wt confirm: raises or lowers MEK5 binding to wildtype human MEKK2, retest; shares compounds with MEKK3 PB1 HTS; bead flow cytometry, Alexa488-MEK5 binding to MEKK2 WT; actives lie on both sides; binding response (% of control), % at 10 µM; actives 2.4% (n = 5,900); in the data active = binding response below about 16% or above about 210%; inactive = in between
# MEKK2mut confirm: signal of MEK5 binding to mutant human MEKK2, retest; shares compounds with MEKK3 PB1 HTS; bead flow cytometry, Alexa488-MEK5 binding to MEKK2 mutant; percent response, % at 10 µM; actives 2% (n = 5,900); AID 1893; in the data active = percent response mostly above about 71%, no sharp cut-off; inactive = mostly below about 38%;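 note: higher means compound restores mutant binding toward wildtype level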
# MEKK3-MEK5 inh: MEKK3-MEK5 PB1 inhibition, single concentration confirmation. actives 1.8% (n = 5,900). binding response (% of control), % at 10 µM. shares compounds with MEKK3 PB1 HTS. bead flow cytometry, Alexa488-MEK5 binding to MEKK3; hits give low values;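 active = binding response below 72% of control, or above a set upper limit, though filed actives all read lower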;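 note: 100% = DMSO only wells and 0% = binding blocked by excess unlabeled MEK5; lower values mean stronger disruption of MEK5 binding to MEKK3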
# * = called active by the depositor; nt = no result given; [ ] = dose if it differs, or a comment. Hits are enriched below; roughly 2.3% of the tested compounds scored in any of these assays.
SMILES,MEKK3 PB1 HTS,MEKK2wt PB1 HTS,ABCB1 inh,ABCG2 block,MEKK2 mut-MEK5,MEKK2wt confirm,MEKK2mut confirm,MEKK3-MEK5 inh
NS(=O)(=O)c1ccc(CCNCc2cccnc2)cc1,98.0,103.0,nt,nt,4.0,nt,nt,nt
O=c1oc2cc(O)ccc2cc1-c1ccccc1,100.0,97.0,nt,nt,4.0,nt,nt,nt
CC(=O)Nc1ccc(N(C(=O)Cc2cccs2)C(C(=O)NC2CCCC2)c2ccncc2)cc1 (configuration not stated),103.0,106.0,nt,nt,4.0,nt,nt,nt
Cc1cc(Br)ccc1NC(=O)C1CCN(C(=O)c2ccco2)CC1,98.0,95.0,nt,nt,-2.0,nt,nt,nt
COCCCC1CCN(C(=O)C2CCC(=O)N(CCc3cccc(F)c3)C2)CC1 (configuration not stated),97.0,103.0,nt,nt,6.0,nt,nt,nt
Cc1cc(C(=O)NCCN2CCN(c3cccc(Cl)c3)CC2)n(-c2ccccc2)n1,108.0,124.0,2.9,6.0,12.0,nt,nt,nt
Cc1ccc(OCCN2CCN(CC(O)Cn3c4ccccc4c4ccccc43)CC2)cc1 (configuration not stated),106.0,239.0*,0.6,2.1,59.0*,142.0,26.0,106.0
O=C(O)c1cc(S(=O)(=O)Nc2ccc(OCc3ccccc3)cc2)ccc1Br,103.0,99.0,nt,nt,0.0,nt,nt,nt
CCCCCC(=O)NC(NC(=S)Nc1ccc(S(N)(=O)=O)cc1)C(Cl)(Cl)Cl (configuration not stated),104.0,102.0,-0.2,-0.8,5.0,nt,nt,nt
C#CCOCCOCCOCCNc1nc(N2CCN(C(=O)[C@H](CCCCN)n3cc([C@@H](N)C(C)CC)nn3)CC2)nc(N2CCN(C(=O)[C@H](Cc3ccc(O)cc3)n3cc([C@@H](N)CC(C)C)nn3)CC2)n1 (some centres not stated),110.0,158.0*,-0.3,-0.6,43.0,135.0,22.0,107.0
Cc1ccc(-n2cc(CNCC3CC(=O)N(C4CC4)C3)c(-c3cccc(C)c3)n2)cc1 (configuration not stated),105.0,143.0*,3.1,8.3,29.0,126.0,12.0,100.0
CCN1CCN(C(=O)C2CCCN(S(=O)(=O)c3cccc4nsnc34)C2)CC1 (configuration not stated),101.0,107.0,nt,nt,3.0,nt,nt,nt
Cc1nc(-c2ccc(C(=O)Nc3cc(S(N)(=O)=O)ccc3C)cc2)cs1,104.0,111.0,nt,nt,14.0,nt,nt,nt
O=C(c1ccc(F)cc1)N1CCN2C(=O)c3ccccc3C12c1ccccc1 (configuration not stated),60.0*[inhibitor],66.0,nt,nt,-38.0,103.0,-2.0,101.0
CCn1c(=O)c(-c2ccccc2)c(O)c2ccccc21,96.0,99.0,-2.4,10.0,-2.0,nt,nt,nt
CCCCCCCCCCCCCCCCn1cc[n+](CC(C)=O)c1,109.0,220.0*,-0.2,-1.1,89.0*,203.0,68.0,108.0
CCOc1ccc(Nc2c3ccccc3nc3ccccc23)cc1,104.0,149.0*,nt,nt,30.0,136.0,19.0,107.0
COc1cc2nc(N3CCNCC3)nc(N)c2cc1OC,99.0,106.0,0.0,0.0,-3.0,nt,nt,nt
Cc1cccc(C(=O)N(Cc2nc3ccccc3c(=O)[nH]2)C2CCCCC2)c1,74.0*[inhibitor],94.0,2.5,6.3,-1.0,100.0,9.0,102.0
COc1ccc(N2C(=O)CC(Sc3ncn[nH]3)C2=O)c(OC)c1 (configuration not stated),122.0*,116.0,0.2,0.7,11.0,102.0,-2.0,101.0
CCN(CC)CCOC(=O)c1ccc(NC(=O)c2cn(-c3ccccc3)nc2-c2cccs2)cc1,120.0,153.0*,-0.1,0.1,8.0,250.0*,92.0*,114.0
CC[C@H](C)[C@@H](CN[C@H](CCCCNC)CNC)NCC1CCCC1,104.0,141.0*,nt,nt,8.0,114.0,8.0,106.0
O=C(CN1CCC(O)(c2cccc(F)c2)CC1)NCCc1c[nH]c2ccccc12,124.0,178.0*,nt,nt,46.0,129.0,22.0,108.0
O=C(Nc1nc2ccsc2c(=O)s1)C1CCC1,129.0*,116.0,nt,nt,32.0,99.0,0.0,102.0
COc1ccc(-c2nc(CS(=O)CC(=O)NCCN3CCCCC3C)c(C)o2)cc1OC (configuration not stated),101.0,105.0,nt,nt,4.0,nt,nt,nt
SMILES,MEKK3 PB1 HTS,MEKK2wt PB1 HTS,ABCB1 inh,ABCG2 block,MEKK2 mut-MEK5,MEKK2wt confirm,MEKK2mut confirm,MEKK3-MEK5 inh
C=C1CCN([C@@H](CC(C)C)C(=O)N2CCOCC2)S(=O)(=O)c2ccccc21,102.0,102.0,nt,nt,3.0,nt,nt,nt
COc1cccc(N2CC(O)Cn3c2nc2c3c(=O)[nH]c(=O)n2C)c1 (configuration not stated),95.0,95.0,nt,nt,3.0,nt,nt,nt
O=C(NCCN1C(=O)S/C(=C\c2ccc(OC(F)F)cc2)C1=O)c1cnccn1,100.0,96.0,nt,6.0,-1.0,nt,nt,nt
CC(C)[C@H](NC(=O)Nc1ccc(Oc2ccccc2)cc1)C(=O)O,104.0,105.0,0.5,2.8,3.0,nt,nt,nt
COc1cc2c(cc1NC(=S)NC(=O)c1c(OC)cccc1OC)oc1ccccc12,129.0*,102.0,-0.1,1.5,0.0,85.0,-11.0,96.0
Cc1ccsc1/C=C(/C#N)C(=O)NCc1ccccc1,108.0,112.0,0.7,6.5,58.0*,99.0,-3.0,101.0
CCN(CC)CCNC(=O)c1cn(-c2ccccc2)nc1-c1cccs1,nt,nt,0.4,1.8,nt,nt,nt,nt
c1ccc(Nc2nc(NCC3CCCO3)c3ccccc3n2)cc1 (configuration not stated),104.0,114.0,1.2,4.9,2.0,nt,nt,nt
CC(C)c1cc(C(=O)N2CCCC(Nc3ccc(F)cc3)C2)n[nH]1 (configuration not stated),97.0,104.0,nt,nt,2.0,nt,nt,nt
COc1cccc(-c2ccc(NC(=O)C3CCCN(Cc4cnn(C(C)C)c4)C3)cc2)c1 (configuration not stated),107.0,147.0*,nt,nt,16.0,141.0,28.0,108.0
O=S(=O)(Nc1ccc2c(c1)OCO2)c1cccs1,132.0*,128.0,-0.2,2.1,8.0,104.0,3.0,108.0
Cc1ccc(N2CC(C(=O)N3CCC(C(=O)NCCCOC(C)C)CC3)CC2=O)cc1 (configuration not stated),103.0,105.0,nt,nt,4.0,nt,nt,nt
CCc1ccc(C(=O)NC(CCSC)C(=O)OC)cc1 (configuration not stated),3.0*[inhibitor],3.0*[inhibitor],0.7,2.7,4.0,93.0,-5.0,100.0
